In test [1] the test system is NCI-H460. Description: Cytotoxicity against human NCI-H460 cells after 72 hrs by SRB assay. Format: functional, cell-based. The settings on record: NCI-H460, 72 h. An outline of the steps:
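NCI-H460 (ATCC) cells seeded in 96-well plates in growth medium. Scalar drug concentrations added 24 h after plating, then 72 h exposure. Surviving cells stained with sulforhodamine B, OD read at 570 nm. IC50 (50% growth inhibition) fitted from dose–response curves. Mean ± SE of at least three independent experiments.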

Test [2] can be described thus: Inhibition of tubulin polymerization. In a few lines:
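Tubulin (3 mg/mL HTS) in G-PEM buffer plus 5% glycerol, prepared at 4 °C, incubated at 37 °C with or without compound. Polymerization followed by A340 over 60 min. Polymer taken as the AUC, with untreated control AUC set to 100%. IC50 derived by non-linear regression.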

Molecule `COc1cc(C2CC(c3ccc(F)cc3)=NN2C(C)=O)cc(OC)c1OC` (centres undefined) gave an IC50 in test [1] of 12 µM.

Turning to `COc1cc(C2=NN(C(=O)CO)C(c3cc(OC)c(OC)c(OC)c3)C2)ccc1O` (centres undefined), in test [1], inhibition was half-maximal at 1.85 µM (IC50). Same read-out and setting: the result for `COc1cc(C2=NN(C(=O)COC(C)=O)C(c3cc(OC)c(OC)c(OC)c3)C2)ccc1O` (centres undefined) reads 4.5 µM; that for `CCN(CC)c1ccc(C2=NN(C(=O)COC(C)=O)C(c3cc(OC)c(OC)c(OC)c3)C2)cc1` (centres undefined), 5 µM; that for `COc1cc(C2CC(c3cccc(Br)c3)=NN2)cc(OC)c1OC` (centres undefined), above 20 µM. In the case of `CCN(CC)c1ccc(C2=NNC(c3cc(OC)c(OC)c(OC)c3)C2)cc1` (centres undefined), the values for the concentration for half-maximal inhibition (IC50) in test [2] and in test [1] were above 10 µM and above 20 µM, respectively. For `COc1cc(C2CC(c3ccc(C)cc3)=NN2)cc(OC)c1OC` (centres undefined) the same measures were above 10 µM and above 20 µM. The molecule `COc1cc(C2CC(c3ccc(SC)cc3)=NN2C(C)=O)cc(OC)c1OC` (centres undefined) gave an IC50 in test [1] of 8 µM. In other words, the single-digit micromolar range. Molecule `COc1cc(C2CC(c3cccc(O)c3)=NN2)cc(OC)c1OC` (centres undefined) returned an IC50 in test [1] above 20 µM. Molecule `COc1cc(C2=NNC(c3cc(OC)c(OC)c(OC)c3)C2)ccc1O` (centres undefined) came in with an IC50 in test [1] above 20 µM. On the same count and under the same terms, the result for `COc1cc(C2CC(c3ccc(N(C)C)cc3)=NN2)cc(OC)c1OC` (centres undefined) reads above 20 µM. In test [1], `CCN(CC)c1ccc(C2CC(c3cc(OC)c(OC)c(OC)c3)=NN2C(C)=O)cc1` (centres undefined) displayed an IC50 of 13.8 µM.

On to `COc1cccc(C2=NN(C(C)=O)C(c3cc(OC)c(OC)c(OC)c3)C2)c1` (centres undefined), for which the IC50 in test [1] was above 20 µM. Same read-out and setting: the value for `COc1cc(C2CC(c3ccc(Cl)cc3)=NN2C(C)=O)cc(OC)c1OC` (centres undefined) was 11.9 µM; that for `COc1ccc(C2CC(c3cc(OC)c(OC)c(OC)c3)=NN2C(C)=O)cc1` (centres undefined) was above 20 µM. Still for that read-out and setting: the value for `COc1cccc(C2CC(c3cc(OC)c(OC)c(OC)c3)=NN2)c1` (centres undefined) was 11.6 µM. Take `COc1cc(C2CC(c3ccc(Br)cc3)=NN2)cc(OC)c1OC` (centres undefined): in test [1], the IC50 was above 20 µM. Still for that read-out and setting: the value for `COc1cccc(C2CC(c3cc(OC)c(OC)c(OC)c3)=NN2C(C)=O)c1` (centres undefined) was above 20 µM. Same read-out and setting: the result for `COc1cc(C2CC(c3cccc(Br)c3)=NN2C(=O)CO)cc(OC)c1OC` (centres undefined) reads 1.1 µM. For the molecule `COc1cc(C2CC(c3cccc(N)c3)=NN2C(C)=O)cc(OC)c1OC` (centres undefined), the IC50 was above 10 µM in test [2] and 0.74 µM in test [1].

In test [1], `COc1ccc(C2=NN(C(C)=O)C(c3cc(OC)c(OC)c(OC)c3)C2)cc1` (centres undefined) displayed an IC50 above 20 µM. Same read-out and setting: the result for `COc1ccc(C2=NNC(c3cc(OC)c(OC)c(OC)c3)C2)cc1` (centres undefined) reads above 20 µM; that for `COc1cc(C2CC(c3cccc(Br)c3)=NN2C(=O)COC(C)=O)cc(OC)c1OC` (centres undefined), above 20 µM; that for `COc1cccc(C2=NNC(c3cc(OC)c(OC)c(OC)c3)C2)c1` (centres undefined), above 20 µM.

Consider `CCN(CC)c1ccc(C2=NN(C(=O)CO)C(c3cc(OC)c(OC)c(OC)c3)C2)cc1` (centres undefined), for which the IC50 in test [2] is 6.14 µM; in test [1], 0.95 µM.

For `COc1cc(C2CC(c3ccc(C)cc3)=NN2C(=O)CO)cc(OC)c1OC` (centres undefined), the IC50 in test [2] worked out at 7.72 µM; in test [1] it was 0.69 µM.

Regarding `COc1cc(C2=NNC(c3cccc(O)c3)C2)cc(OC)c1OC` (centres undefined), the IC50 in test [1] was above 20 µM. Still for that read-out and setting: the value for `COc1cc(C2=NN(C(C)=O)C(c3cccc(O)c3)C2)cc(OC)c1OC` (centres undefined) was above 20 µM; that for `COc1cc(C2CC(c3ccc(SC)cc3)=NN2)cc(OC)c1OC` (centres undefined) was above 20 µM. Same read-out and setting: the value for `COc1cc(C2CC(c3ccc(N(C)C)cc3)=NN2C(=O)CO)cc(OC)c1OC` (centres undefined) was 1.3 µM. As for `COc1cc(C2CC(c3ccc(N)cc3)=NN2C(C)=O)cc(OC)c1OC` (centres undefined), the figures for the IC50 in test [2] and in test [1] were 10 µM and 2.6 µM, respectively. As to `COc1cc(C2CC(c3ccc(Br)cc3)=NN2C(C)=O)cc(OC)c1OC` (centres undefined), the midpoint of inhibition in test [1], the IC50, lay at 6 µM. This counts as single-digit micromolar.

`COc1cc(C2CC(c3ccc(C)cc3)=NN2C(=O)COC(C)=O)cc(OC)c1OC` (centres undefined) displayed an IC50 in test [1] of 3.3 µM.

On to `COc1cc(C2CC(c3ccc(C)cc3)=NN2C(C)=O)cc(OC)c1OC` (centres undefined), for which the values for the IC50 in test [2] and in test [1] were above 10 µM and 1.3 µM, respectively. Regarding `COc1cc(C2=NN(C(C)=O)C(c3ccc(N(C)C)cc3)C2)cc(OC)c1OC` (centres undefined), in test [1], the IC50 is above 20 µM. Take `COc1cc(C2CC(c3ccc(F)cc3)=NN2)cc(OC)c1OC` (centres undefined): in test [1], the IC50 was above 20 µM.

In test [1], `COc1cc(C2CC(c3ccc(N(C)C)cc3)=NN2C(=O)COC(C)=O)cc(OC)c1OC` (centres undefined) showed an IC50 above 20 µM.

The record behind these values is ChEMBL document CHEMBL1221342, “Synthesis and in vitro antitumor activity of new 4,5-dihydropyrazole derivatives” (Bioorg Med Chem, 2010).
